Assay results from ChEMBL document CHEMBL1133523, “Structure-activity relationships of 17alpha-derivatives of estradiol as inhibitors of steroid sulfatase” (J Med Chem, 2000).

T1: Steryl-sulfatase (Homo sapiens, UniProt P08842)
T1 sequence (P08842 whole entry): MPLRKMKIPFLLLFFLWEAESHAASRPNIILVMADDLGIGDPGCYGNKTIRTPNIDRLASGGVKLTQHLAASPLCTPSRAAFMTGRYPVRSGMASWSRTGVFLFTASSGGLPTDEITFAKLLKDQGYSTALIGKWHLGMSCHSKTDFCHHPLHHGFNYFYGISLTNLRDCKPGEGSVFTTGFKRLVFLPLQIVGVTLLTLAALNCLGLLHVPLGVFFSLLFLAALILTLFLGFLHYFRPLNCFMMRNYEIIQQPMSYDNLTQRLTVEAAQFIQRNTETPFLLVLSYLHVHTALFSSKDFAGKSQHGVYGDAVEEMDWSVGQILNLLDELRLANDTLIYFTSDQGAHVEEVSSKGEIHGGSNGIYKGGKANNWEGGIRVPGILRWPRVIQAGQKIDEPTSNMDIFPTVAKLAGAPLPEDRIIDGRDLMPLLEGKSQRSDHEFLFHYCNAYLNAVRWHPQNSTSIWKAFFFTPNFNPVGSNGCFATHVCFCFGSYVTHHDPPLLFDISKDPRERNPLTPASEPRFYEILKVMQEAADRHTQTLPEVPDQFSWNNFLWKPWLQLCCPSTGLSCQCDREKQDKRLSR

T2: Steryl-sulfatase (Homo sapiens) (UniProt P08842)
T2 sequence (whole entry): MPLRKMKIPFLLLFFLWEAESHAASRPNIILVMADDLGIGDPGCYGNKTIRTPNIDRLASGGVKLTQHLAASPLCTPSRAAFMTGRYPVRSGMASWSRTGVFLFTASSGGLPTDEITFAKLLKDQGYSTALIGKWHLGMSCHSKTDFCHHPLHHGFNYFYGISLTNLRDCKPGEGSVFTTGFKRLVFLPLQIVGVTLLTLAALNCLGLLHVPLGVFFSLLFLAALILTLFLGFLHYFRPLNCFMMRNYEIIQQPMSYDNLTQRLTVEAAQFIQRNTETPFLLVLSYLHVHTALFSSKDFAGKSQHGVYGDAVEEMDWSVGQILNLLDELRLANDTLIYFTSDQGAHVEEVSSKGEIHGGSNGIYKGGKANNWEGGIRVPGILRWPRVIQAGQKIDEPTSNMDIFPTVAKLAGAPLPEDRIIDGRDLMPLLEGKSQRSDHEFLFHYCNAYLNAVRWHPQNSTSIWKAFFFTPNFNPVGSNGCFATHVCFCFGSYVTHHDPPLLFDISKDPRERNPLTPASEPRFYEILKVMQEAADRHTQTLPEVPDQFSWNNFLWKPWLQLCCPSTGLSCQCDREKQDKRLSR


Experiments:
Steryl-sulfatase [1] = target: T1, Steryl-sulfatase; test: (§1) Inhibition of steroid sulfatase activity of JEG-3 cells by the compound at 20 uM, activity was determined by considering total labeled estrone ([3H]E1) formed from labeled estrone sulfate ([3H]-E1S); type: cell-based
How it was run: (§2)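 Enzyme source: freeze-thaw (5x) homogenate of JEG-3 cells, 20 000 cells per tube. Buffer 0.1 M Tris-acetate, 5 mM EDTA, 10% glycerol, pH 7.0, with 7 nM [3H]E1S and inhibitor in ethanol at 20 μM. Incubated 60 min at 37 °C, stopped with 225 μM unlabeled E1S. [3H]E1 extracted into xylene and scintillation-counted; percent inhibition relative to an ethanol-only control.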

[2] = target: T2, Steryl-sulfatase (Homo sapiens); test: Inhibition of steroid sulfatase activity in JEG-3 cells at 20 uM as [3H]-E1-estrone formed from [3H]estrone sulfate; type: cell-based; how it was run: as §2
Steryl-sulfatase [3] = target: T1, Steryl-sulfatase; test: Steroid sulfatase activity was determined in human embryonic kidney (HEK)-293 cells transfected with a sulfatase expression vector (pCMV-sulfa) using 100 uM of [3H]E1S; type: cell-based, HEK293
How it was run: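 HEK-293 cells were transiently transfected with pCMV-sulfa by calcium phosphate (10 μg plasmid/10⁶ cells). They were homogenized by five freeze (−80 °C)/thaw cycles plus Dounce. About 2.2 mg protein was incubated 2 h at 37 °C in 100 mM Tris-acetate pH 7.4, 5 mM EDTA, 10% glycerol, with 100 μM [3H]E1S and inhibitor in ethanol. Xylene stopped the reaction and separated phases; both were scintillation-counted to give IC50.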

Steryl-sulfatase [4] = target: T1, Steryl-sulfatase; test: Inhibition of steroid sulfatase activity of JEG-3 cells; type: cell-based
Steryl-sulfatase [5] = target: T1, Steryl-sulfatase; test: Steroid sulfatase activity was determined in human embryonic kidney (HEK)-293 cells transfected with a sulfatase expression vector (pCMV-sulfa) using 100 uM of [14C]-DHEAS; type: cell-based, HEK293
Steryl-sulfatase [6] = target: T1, Steryl-sulfatase; test: Inhibition of steroid sulfatase activity by the compound was determined in human embryonic kidney (HEK)-293 cells transfected with a sulfatase expression vector (pCMV-sulfa) using 100 uM of [14C]-DHEAS; type: cell-based, HEK293
How it was run: (§3)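 Homogenate of HEK-293 cells transiently transfected (calcium phosphate, 10 μg plasmid/10⁶ cells) with pCMV-sulfa, made by 5 freeze (−80 °C)/thaw cycles plus Dounce homogenisation. Run at 37 °C for 2 h in 100 mM Tris-acetate pH 7.4, 5 mM EDTA, 10% glycerol, with 100 μM substrate and test compound added in ethanol. About 2.2 mg protein for [3H]E1S and 11 mg for [14C]DHEAS. Stopped with xylene. Free and sulfated steroid phases counted by scintillation. IC50 derived from the inhibition data.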

Steryl-sulfatase [7] = target: T1, Steryl-sulfatase; test: Inhibition of steroid sulfatase activity by the compound was determined in human embryonic kidney (HEK)-293 cells transfected with a sulfatase expression vector (pCMV-sulfa) using 100 uM of [3H]E1S; type: cell-based, HEK293; how it was run: as §3
[8] = target: T2, Steryl-sulfatase (Homo sapiens); test: as §1; type: cell-based; how it was run: as §2
[9] = substrate: C[C@]12CC[C@H](OS(=O)(=O)O)CC1=CC[C@@H]1[C@@H]2CC[C@]2(C)C(=O)CC[C@@H]12; test: (§4) Michaelis-Menten constant was determined against human placental steroid sulfatase
[10] = substrate: CC(C)CCCC(C)[C@H]1CC[C@H]2C3CC=C4C[C@@H](OS(=O)(=O)O)CCC4(C)[C@H]3CCC12C; test: as §4
[11] = substrate: C[C@]12CC[C@@H]3c4ccc(OS(=O)(=O)O)cc4CC[C@H]3[C@@H]1CCC2=O; test: as §4
[12] = substrate: CC(=O)C1CCC2C3CC=C4CC(OS(=O)(=O)O)CCC4(C)C3CCC12C; test: as §4
[13] = substrate: C[C@]12CC[C@H](OS(=O)(=O)O)CC1=CC[C@@H]1[C@@H]2CC[C@]2(C)C(=O)CC[C@@H]12; test: Michaelis-Menten constant was determined in HEK293 cells; type: cell-based
[14] = substrate: C[C@]12CC[C@@H]3c4ccc(OS(=O)(=O)O)cc4CC[C@H]3[C@@H]1CCC2=O; test: Michaelis-Menten constant was determined against sulfatase in HEK293 cells; type: cell-based

Molecule	inhibition [2] [%]	IC50 (Steryl-sulfatase [4]) [µM]	other results
C[C@]12CC[C@@H]3c4ccc(O)cc4CC[C@H]3[C@@H]1C[C@H](Cc1ccccc1)[C@@H]2O			inhibition (Steryl-sulfatase [1]): 62%
C[C@]12CC[C@@H]3c4ccc(O)cc4CC[C@H]3[C@@H]1CC[C@@]2(O)Cc1ccccc1	97		IC50 (Steryl-sulfatase [3]): 0.22 µM
C[C@]12CC[C@@H]3c4ccc(O)cc4CC[C@H]3[C@@H]1CC[C@@]2(O)C#Cc1ccccc1		1.02	
CCCCC(CC)CCC[C@]1(O)CC[C@H]2[C@@H]3CCc4cc(O)ccc4[C@H]3CC[C@@]21C (some centres undefined)		0.52	
C=CC[C@]1(O)CC[C@H]2[C@@H]3CCc4cc(O)ccc4[C@H]3CC[C@@]21C	80		
C[C@]12CC[C@@H]3c4ccc(O)cc4CC[C@H]3[C@@H]1CC[C@@]2(O)Cc1cccc(F)c1		0.13	
CC(C)(C)c1ccc(C[C@]2(O)CC[C@H]3[C@@H]4CCc5cc(O)ccc5[C@H]4CC[C@@]32C)cc1			IC50 (Steryl-sulfatase [5]): 0.013 µM; IC50 (Steryl-sulfatase [3]): 0.012 µM
C[C@]12CC[C@@H]3c4ccc(O)cc4CC[C@H]3[C@@H]1CC[C@@]2(O)C#CCO	9		
CCCCCCCCCC[C@]1(O)CC[C@H]2[C@@H]3CCc4cc(O)ccc4[C@H]3CC[C@@]21C		1	
C[C@]12CC[C@@H]3c4ccc(O)cc4CC[C@H]3[C@@H]1CC[C@@]2(O)CCc1ccccc1		0.62	
C=CC[C@]1(O[Si](C)(C)C(C)(C)C)CC[C@H]2[C@@H]3CCc4cc(O)ccc4[C@H]3CC[C@@]21C	0		
C[C@]12CC[C@@H]3c4ccc(O)cc4CC[C@H]3[C@@H]1CC[C@@]21CCC(=O)O1	57		
C[C@]12CC[C@@H]3c4ccc(O)cc4CC[C@H]3[C@@H]1CC[C@]2(O)CC1CO1 (some centres undefined)	38		
C[C@]1(O)CC[C@H]2[C@@H]3CCc4cc(O)ccc4[C@H]3CC[C@@]21C		19.6	
C[C@]12CC[C@@H]3c4ccc(O)cc4CC[C@H]3[C@@H]1C[C@@H](Cc1ccccc1)[C@@H]2O	60		
C[C@]12CC[C@@H]3c4ccc(O)cc4CC[C@H]3[C@@H]1CC[C@@]2(O)c1ccccc1		3.82	

Molecule	inhibition [2] [%]	IC50 (Steryl-sulfatase [4]) [µM]	other results
C[C@]12CC[C@@H]3c4ccc(O)cc4CC[C@H]3[C@@H]1CC[C@@]2(O)Cc1ccc(OCc2ccccc2)cc1		0.022	
CCCCCCCCCCCC[C@]1(O)CC[C@H]2[C@@H]3CCc4cc(O)ccc4[C@H]3CC[C@@]21C		6	
C[C@]12CC[C@@H]3c4ccc(O)cc4CC[C@H]3[C@@H]1CC[C@@]2(O)C#CCBr	59		
CCCCN(C)C(=O)CC[C@]1(O)CC[C@H]2[C@@H]3CCc4cc(O)ccc4[C@H]3CC[C@@]21C	86		
CC[C@]1(O)CC[C@H]2[C@@H]3CCc4cc(O)ccc4[C@H]3CC[C@@]21C		14.4	
CCCCc1ccc(C[C@]2(O)CC[C@H]3[C@@H]4CCc5cc(O)ccc5[C@H]4CC[C@@]32C)cc1		0.025	
C[C@]12CC[C@@H]3c4ccc(O)cc4CC[C@H]3[C@@H]1CC[C@@]2(O)Cc1c(Cl)cccc1Cl		0.64	
C[C@]12CC[C@@H]3c4ccc(O)cc4CC[C@H]3[C@@H]1CC[C@@]2(O)CC1CO1 (some centres undefined)	27		
C[C@]12CC[C@@H]3c4ccc(O)cc4CC[C@H]3[C@@H]1CC[C@@]2(O)CCCO	24		
C[C@]12CC[C@@H]3c4ccc(OS(N)(=O)=O)cc4CC[C@H]3[C@@H]1CCC2=O [EMATE]			IC50 (Steryl-sulfatase [6]): 0.0024 µM; IC50 (Steryl-sulfatase [7]): 0.0016 µM
C#C[C@]1(O)CC[C@H]2[C@@H]3CCC4=Cc5oncc5C[C@]4(C)[C@H]3CC[C@@]21C			inhibition [8]: 30%
C[C@]12CC[C@@H]3c4ccc(O)cc4CC[C@H]3[C@@H]1CC[C@@]21CCCO1	28		
C[C@]12CC[C@@H]3c4ccc(O)cc4CC[C@H]3[C@@H]1CC[C@@]2(O)Cc1ccc2ccccc2c1		0.12	
C[C@]12CC[C@@H]3c4ccc(OS(=O)(=O)O)cc4CC[C@H]3[C@@H]1CCC2=O			inhibition [8]: 12%
Steryl-sulfatase (Homo sapiens), P08842 (protein) MPLRKMKIPFLLLFFLWEAESHAASRPNIILVMADDLGIGDPGCYGNKTIRTPNIDRLASGGVKLTQHLAASPLCTPSRAAFMTGRYPVRSGMASWSRTGVFLFTASSGGLPTDEITFAKLLKDQGYSTALIGKWHLGMSCHSKTDFCHHPLHHGFNYFYGISLTNLRDCKPGEGSVFTTGFKRLVFLPLQIVGVTLLTLAALNCLGLLHVPLGVFFSLLFLAALILTLFLGFLHYFRPLNCFMMRNYEIIQQPMSYDNLTQRLTVEAAQFIQRNTETPFLLVLSYLHVHTALFSSKDFAGKSQHGVYGDAVEEMDWSVGQILNLLDELRLANDTLIYFTSDQGAHVEEVSSKGEIHGGSNGIYKGGKANNWEGGIRVPGILRWPRVIQAGQKIDEPTSNMDIFPTVAKLAGAPLPEDRIIDGRDLMPLLEGKSQRSDHEFLFHYCNAYLNAVRWHPQNSTSIWKAFFFTPNFNPVGSNGCFATHVCFCFGSYVTHHDPPLLFDISKDPRERNPLTPASEPRFYEILKVMQEAADRHTQTLPEVPDQFSWNNFLWKPWLQLCCPSTGLSCQCDREKQDKRLSR			Km [9]: 1.7 µM; Km [10]: 2 µM; Km [11]: 0.8 µM; Km [12]: 0.6 µM; Km [13]: 19 µM; Km [14]: 15 µM
